# Calls of active or inactive are those of the source. The calls are words filed in the database; no cut-off is given here. Square brackets hold non-standard residues; d marks the D form. Peptide text beside a SMILES is read from it. * marks the point of attachment. ξ: configuration not given here. Phe(4-NO2) = N[C@@H](Cc1ccc([N+](=O)[O-])cc1)C(=O)O; Phe(4-CN) = N#Cc1ccc(C[C@H](N)C(=O)O)cc1; 2Pal = N[C@@H](Cc1ccccn1)C(=O)O; 3Pal = N[C@@H](Cc1cccnc1)C(=O)O; Cha = N[C@@H](CC1CCCCC1)C(=O)O; Phg = N[C@H](C(=O)O)c1ccccc1; Tle = CC(C)(C)[C@H](N)C(=O)O; ξTic = O=C(O)C1Cc2ccccc2CN1; ξChg = NC(C(=O)O)C1CCCCC1; 3Abz = Nc1cccc(C(=O)O)c1; 4Abz = Nc1ccc(C(=O)O)cc1; Nva = CCC[C@H](N)C(=O)O; 2Abz = Nc1ccccc1C(=O)O; ξPip = O=C(O)C1CCCCN1; ξPra = C#CCC(N)C(=O)O; Aib = CC(C)(N)C(=O)O; Bz = O=C(c1ccccc1)*; βAla = NCCC(=O)O
# Key:
# [1] = biological target: Genome polyprotein (dengue virus type 2) (UniProt P12823); assay: Inhibition of Dengue virus serotype 2 NS2B-NS3 protease at 50 uM by homogeneous fluorimetric assay
# Genome polyprotein [2] = biological target: Genome polyprotein (dengue virus type 2, UniProt P12823); assay: Inhibition of Dengue virus serotype 2 NS2B-NS3 protease by homogeneous fluorimetric assay
# [3] = biological target: Genome polyprotein (West Nile virus) (UniProt P06935); assay: Inhibition of West Nile virus […] NS2B-NS3 protease at 50 uM by homogeneous fluorimetric assay
# Summary of the method: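 WNV NS2B-NS3 protease percent inhibition, homogeneous fluorimetric assay: enzyme 150 nM, inhibitor 50 μM, substrate 50 μM (Km = 212 μM); triplicate, SD below 10%.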
# [4] = biological target: Prothrombin (Homo sapiens) (UniProt P00734); assay: Inhibition of thrombin (unknown origin) at 25 uM by homogeneous fluorimetric assay
# [5] = biological target: Genome polyprotein (dengue virus type 2) (UniProt P12823); assay: Competitive inhibition of Dengue virus serotype 2 NS2B-NS3 protease by aprotinin competition fluorescence assay
# Summary of the method: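 Active-site binding checked by aprotinin competition: fluorescence decrease followed with increasing inhibitor concentration, then aprotinin added to test recovery of fluorescence.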
# Genome polyprotein [6] = biological target: Genome polyprotein (West Nile virus, UniProt P06935); assay: Inhibition of West Nile virus […] NS2B-NS3 protease by homogeneous fluorimetric assay
# Chain of Genome polyprotein (West Nile virus, UniProt P06935) (P06935 1371-1501 limits assumed): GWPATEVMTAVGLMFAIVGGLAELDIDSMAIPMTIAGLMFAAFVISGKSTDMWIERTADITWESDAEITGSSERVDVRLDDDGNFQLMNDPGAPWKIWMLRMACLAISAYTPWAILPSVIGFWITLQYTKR
# Chain of Genome polyprotein (West Nile virus, UniProt P06935) (P06935 1502-2120 limits assumed): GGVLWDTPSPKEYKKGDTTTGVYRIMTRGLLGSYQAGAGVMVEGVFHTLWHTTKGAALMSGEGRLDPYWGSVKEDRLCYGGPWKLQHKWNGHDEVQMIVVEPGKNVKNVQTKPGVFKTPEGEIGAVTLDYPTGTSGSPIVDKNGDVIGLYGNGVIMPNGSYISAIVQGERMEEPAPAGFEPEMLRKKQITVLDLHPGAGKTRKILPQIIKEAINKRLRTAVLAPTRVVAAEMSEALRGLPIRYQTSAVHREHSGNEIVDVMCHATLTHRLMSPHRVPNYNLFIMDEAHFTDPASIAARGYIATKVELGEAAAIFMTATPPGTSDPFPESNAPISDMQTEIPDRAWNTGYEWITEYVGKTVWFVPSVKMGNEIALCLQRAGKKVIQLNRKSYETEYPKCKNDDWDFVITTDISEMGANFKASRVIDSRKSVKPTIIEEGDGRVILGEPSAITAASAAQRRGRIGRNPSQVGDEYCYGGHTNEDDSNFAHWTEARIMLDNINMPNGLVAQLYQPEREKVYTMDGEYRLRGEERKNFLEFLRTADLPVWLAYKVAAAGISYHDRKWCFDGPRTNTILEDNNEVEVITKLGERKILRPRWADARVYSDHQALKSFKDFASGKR
# Chain of Genome polyprotein (West Nile virus) (P06935 whole entry): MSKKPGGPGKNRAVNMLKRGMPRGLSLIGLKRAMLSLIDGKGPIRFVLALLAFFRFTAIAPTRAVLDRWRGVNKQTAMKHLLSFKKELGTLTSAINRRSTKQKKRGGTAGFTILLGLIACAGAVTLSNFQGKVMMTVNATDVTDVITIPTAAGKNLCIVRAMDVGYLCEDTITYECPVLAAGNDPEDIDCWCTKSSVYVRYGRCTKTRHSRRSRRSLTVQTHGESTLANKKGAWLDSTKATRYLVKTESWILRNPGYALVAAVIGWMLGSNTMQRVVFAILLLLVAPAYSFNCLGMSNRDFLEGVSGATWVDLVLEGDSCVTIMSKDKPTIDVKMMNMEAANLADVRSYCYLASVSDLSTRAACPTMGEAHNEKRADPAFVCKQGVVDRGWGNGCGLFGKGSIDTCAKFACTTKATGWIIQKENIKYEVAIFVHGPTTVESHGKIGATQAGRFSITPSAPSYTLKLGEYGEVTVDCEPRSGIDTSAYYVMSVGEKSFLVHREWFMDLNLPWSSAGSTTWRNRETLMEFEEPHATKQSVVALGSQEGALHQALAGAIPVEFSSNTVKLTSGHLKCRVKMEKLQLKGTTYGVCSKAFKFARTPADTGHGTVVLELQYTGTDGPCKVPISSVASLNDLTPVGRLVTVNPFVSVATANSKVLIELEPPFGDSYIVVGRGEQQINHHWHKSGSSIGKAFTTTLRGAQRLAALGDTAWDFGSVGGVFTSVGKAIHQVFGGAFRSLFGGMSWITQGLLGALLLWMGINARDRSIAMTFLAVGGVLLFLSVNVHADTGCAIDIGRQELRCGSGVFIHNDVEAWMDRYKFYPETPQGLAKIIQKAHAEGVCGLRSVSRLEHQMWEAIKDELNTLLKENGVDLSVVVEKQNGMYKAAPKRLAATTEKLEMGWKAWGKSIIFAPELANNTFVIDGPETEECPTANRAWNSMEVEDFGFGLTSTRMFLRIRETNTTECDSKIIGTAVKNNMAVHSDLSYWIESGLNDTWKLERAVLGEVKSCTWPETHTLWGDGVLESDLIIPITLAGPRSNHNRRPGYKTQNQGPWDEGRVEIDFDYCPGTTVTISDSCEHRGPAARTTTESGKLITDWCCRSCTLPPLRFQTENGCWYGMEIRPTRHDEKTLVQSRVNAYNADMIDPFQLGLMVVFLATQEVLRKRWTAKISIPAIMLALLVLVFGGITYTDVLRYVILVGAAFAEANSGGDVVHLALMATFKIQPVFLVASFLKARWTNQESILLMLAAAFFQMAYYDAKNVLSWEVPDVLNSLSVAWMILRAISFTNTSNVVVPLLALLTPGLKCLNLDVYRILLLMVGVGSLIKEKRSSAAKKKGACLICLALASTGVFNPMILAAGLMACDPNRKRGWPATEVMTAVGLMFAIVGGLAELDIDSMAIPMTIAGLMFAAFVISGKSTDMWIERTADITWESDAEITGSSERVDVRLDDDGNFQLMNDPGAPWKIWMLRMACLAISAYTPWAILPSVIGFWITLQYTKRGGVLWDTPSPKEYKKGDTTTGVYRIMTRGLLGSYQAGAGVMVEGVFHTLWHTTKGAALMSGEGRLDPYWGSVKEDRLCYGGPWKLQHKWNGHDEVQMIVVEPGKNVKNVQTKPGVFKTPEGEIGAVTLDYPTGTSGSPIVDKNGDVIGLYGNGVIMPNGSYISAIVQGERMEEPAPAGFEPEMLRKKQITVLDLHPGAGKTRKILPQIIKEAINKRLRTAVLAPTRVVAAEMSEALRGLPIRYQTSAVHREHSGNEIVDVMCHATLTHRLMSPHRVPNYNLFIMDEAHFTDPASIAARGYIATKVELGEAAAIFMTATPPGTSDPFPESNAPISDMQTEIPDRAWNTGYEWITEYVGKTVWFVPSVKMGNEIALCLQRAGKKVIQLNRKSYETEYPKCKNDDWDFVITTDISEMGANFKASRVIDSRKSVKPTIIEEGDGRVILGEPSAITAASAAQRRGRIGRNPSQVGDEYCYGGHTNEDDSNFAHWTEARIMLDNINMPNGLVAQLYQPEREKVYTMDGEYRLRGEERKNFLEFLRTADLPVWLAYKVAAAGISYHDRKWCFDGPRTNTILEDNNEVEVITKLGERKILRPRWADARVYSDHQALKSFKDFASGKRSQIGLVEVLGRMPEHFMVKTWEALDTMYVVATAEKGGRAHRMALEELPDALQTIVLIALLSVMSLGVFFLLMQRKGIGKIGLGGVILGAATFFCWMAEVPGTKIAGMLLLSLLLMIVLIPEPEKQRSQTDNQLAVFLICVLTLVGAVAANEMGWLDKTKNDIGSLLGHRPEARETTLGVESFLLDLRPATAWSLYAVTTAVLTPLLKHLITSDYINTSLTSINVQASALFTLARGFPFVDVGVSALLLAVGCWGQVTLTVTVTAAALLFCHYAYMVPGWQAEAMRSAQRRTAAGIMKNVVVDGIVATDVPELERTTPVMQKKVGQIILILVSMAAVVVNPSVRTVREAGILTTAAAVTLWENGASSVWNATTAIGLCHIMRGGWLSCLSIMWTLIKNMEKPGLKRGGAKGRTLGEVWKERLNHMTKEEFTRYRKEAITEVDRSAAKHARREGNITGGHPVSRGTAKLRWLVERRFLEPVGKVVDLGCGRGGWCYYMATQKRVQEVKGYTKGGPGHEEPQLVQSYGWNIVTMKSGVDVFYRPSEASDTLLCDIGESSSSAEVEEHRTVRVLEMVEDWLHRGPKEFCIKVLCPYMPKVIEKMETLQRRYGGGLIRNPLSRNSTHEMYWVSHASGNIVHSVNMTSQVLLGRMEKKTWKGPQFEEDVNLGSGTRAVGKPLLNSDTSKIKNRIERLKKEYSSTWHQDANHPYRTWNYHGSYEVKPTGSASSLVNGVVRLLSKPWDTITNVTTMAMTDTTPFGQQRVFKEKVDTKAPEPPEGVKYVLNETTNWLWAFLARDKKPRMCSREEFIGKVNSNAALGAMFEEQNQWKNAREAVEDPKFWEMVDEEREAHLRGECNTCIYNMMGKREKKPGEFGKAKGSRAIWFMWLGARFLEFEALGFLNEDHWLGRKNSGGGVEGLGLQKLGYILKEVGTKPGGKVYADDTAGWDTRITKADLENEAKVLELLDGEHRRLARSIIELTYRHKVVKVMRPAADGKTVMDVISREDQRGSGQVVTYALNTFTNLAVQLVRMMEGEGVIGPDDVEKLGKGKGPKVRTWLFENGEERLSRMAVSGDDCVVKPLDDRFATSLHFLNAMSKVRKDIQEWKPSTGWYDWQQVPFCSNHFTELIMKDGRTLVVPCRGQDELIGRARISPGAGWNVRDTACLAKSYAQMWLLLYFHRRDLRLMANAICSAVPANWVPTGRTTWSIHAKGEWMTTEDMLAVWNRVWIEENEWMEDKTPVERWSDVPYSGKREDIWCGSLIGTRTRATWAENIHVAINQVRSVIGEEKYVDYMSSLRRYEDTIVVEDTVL
Compound,inhibition [1] [%],IC50 (Genome polyprotein [2]) [µM],inhibition [3] [%],inhibition [4],inhibition [5],IC50 (Genome polyprotein [6]) [µM],Ki (Genome polyprotein [6]) [µM]
N=C(N)NCCC[C@H](NC(=O)c1ccc(/C=C2\SC(=O)N(C3CCCC3)C2=O)cc1)C(=O)N[C@@H](CCCCN)C(=O)N[C@H](C(N)=O)c1ccccc1,99.6,0.6,98.4,9.2%,Dose-dependent effect,–,–
C[C@@H](O)[C@H](NC(=O)[C@H](CCCCN)NC(=O)[C@H](CCCNC(=N)N)NC(=O)c1ccccc1)C(N)=O (Bz-Arg-Lys-Thr-NH2),32.1,98.6,16.5,inactive,–,–,–
N=C(N)NCCC[C@H](NC(=O)c1ccccc1)C(=O)N[C@@H](CCCCN)C(=O)N[C@@H](Cc1c[nH]c2ccccc12)C(N)=O (Bz-Arg-Lys-Trp-NH2),74.1,17.6,32.8,inactive,–,–,–
N=C(N)NCCC[C@H](NC(=O)c1ccccc1)C(=O)N[C@@H](CCCCN)C(=O)N[C@@H](Cc1ccc(O)cc1)C(N)=O (Bz-Arg-Lys-Tyr-NH2),82.3,7.4,12.9,7.9%,–,–,–
CC(C)[C@H](NC(=O)[C@H](CCCCN)NC(=O)[C@H](CCCNC(=N)N)NC(=O)c1ccccc1)C(N)=O (Bz-Arg-Lys-Val-NH2),60,28.8,18.3,4.9%,–,–,–
N=C(N)NCCC[C@H](NC(=O)c1ccccc1)C(=O)N[C@@H](CCCCN)C(=O)Nc1ccccc1C(N)=O (Bz-Arg-Lys-[2Abz]-NH2),62,15.8,8.7,6.4%,–,–,–
N=C(N)NCCC[C@H](NC(=O)c1ccccc1)C(=O)N[C@@H](CCCCN)C(=O)N[C@@H](Cc1ccccn1)C(N)=O (Bz-Arg-Lys-[2Pal]-NH2),53,44.3,9.8,inactive,–,–,–
N=C(N)NCCC[C@H](NC(=O)c1ccccc1)C(=O)N[C@@H](CCCCN)C(=O)Nc1cccc(C(N)=O)c1 (Bz-Arg-Lys-[3Abz]-NH2),27,96.6,23,5.6%,–,–,–
N=C(N)NCCC[C@H](NC(=O)c1ccccc1)C(=O)N[C@@H](CCCCN)C(=O)N[C@@H](Cc1cccnc1)C(N)=O (Bz-Arg-Lys-[3Pal]-NH2),61.3,30.1,12.5,inactive,–,–,–
N=C(N)NCCC[C@H](NC(=O)c1ccccc1)C(=O)N[C@@H](CCCCN)C(=O)Nc1ccc(C(N)=O)cc1 (Bz-Arg-Lys-[4Abz]-NH2),27.5,92.2,17.9,9.2%,–,–,–
CC(C)(NC(=O)[C@H](CCCCN)NC(=O)[C@H](CCCNC(=N)N)NC(=O)c1ccccc1)C(N)=O (Bz-Arg-Lys-[Aib]-NH2),55,46.7,13.7,inactive,–,–,–
N=C(N)NCCC[C@H](NC(=O)c1ccccc1)C(=O)N[C@@H](CCCCN)C(=O)N[C@@H](CC1CCCCC1)C(N)=O (Bz-Arg-Lys-[Cha]-NH2),80,8.2,19.1,inactive,–,–,–
CCC[C@H](NC(=O)[C@H](CCCCN)NC(=O)[C@H](CCCNC(=N)N)NC(=O)c1ccccc1)C(N)=O (Bz-Arg-Lys-[Nva]-NH2),62,25.2,8.5,inactive,–,–,–
N#Cc1ccc(C[C@H](NC(=O)[C@H](CCCCN)NC(=O)[C@H](CCCNC(=N)N)NC(=O)c2ccccc2)C(N)=O)cc1 (Bz-Arg-Lys-[Phe(4-CN)]-NH2),71.7,14.4,15.9,inactive,–,–,–
N=C(N)NCCC[C@H](NC(=O)c1ccccc1)C(=O)N[C@@H](CCCCN)C(=O)N[C@@H](Cc1ccc([N+](=O)[O-])cc1)C(N)=O (Bz-Arg-Lys-[Phe(4-NO2)]-NH2),66.6,17.5,21.3,inactive,–,–,–
N=C(N)NCCC[C@H](NC(=O)c1ccccc1)C(=O)N[C@@H](CCCCN)C(=O)N[C@H](C(N)=O)c1ccccc1 (Bz-Arg-Lys-[Phg]-NH2),95,3.3,39.3,inactive,–,58,49
CC(C)(C)[C@H](NC(=O)[C@H](CCCCN)NC(=O)[C@H](CCCNC(=N)N)NC(=O)c1ccccc1)C(N)=O (Bz-Arg-Lys-[Tle]-NH2),18.8,137,11.7,inactive,–,–,–
N=C(N)NCCC[C@H](NC(=O)c1ccccc1)C(=O)N[C@@H](CCCCN)C(=O)NCCC(N)=O (Bz-Arg-Lys-[βAla]-NH2),32.9,109,19.8,inactive,–,–,–
N=C(N)NCCC[C@H](NC(=O)c1ccccc1)C(=O)N[C@@H](CCCCN)C(=O)NC(C(N)=O)C1CCCCC1 (stereo partly drawn) (Bz-Arg-Lys-[ξChg]-NH2),71.7,17.4,12.1,inactive,–,–,–
N=C(N)NCCC[C@H](NC(=O)c1ccccc1)C(=O)N[C@@H](CCCCN)C(=O)N1CCCCC1C(N)=O (stereo partly drawn) (Bz-Arg-Lys-[ξPip]-NH2),13.7,159,12.1,inactive,–,–,–
C#CCC(NC(=O)[C@H](CCCCN)NC(=O)[C@H](CCCNC(=N)N)NC(=O)c1ccccc1)C(N)=O (stereo partly drawn) (Bz-Arg-Lys-[ξPra]-NH2),72.5,17.5,14.3,5.2%,–,–,–
N=C(N)NCCC[C@H](NC(=O)c1ccccc1)C(=O)N[C@@H](CCCCN)C(=O)N1Cc2ccccc2CC1C(N)=O (stereo partly drawn) (Bz-Arg-Lys-[ξTic]-NH2),41.6,65.8,17.8,inactive,–,–,–
